Converted amounts (≈) assume the structure as drawn.
How the values were obtained:
Staphylococcus aureus [1] = experiment: Bactericidal activity against clinical isolates of Staphylococcus aureus DM4001 assessed as log reduction in viability at 4 times MIC measured over 30 mins by time kill kinetic study; assay type: functional
Outline: (§1)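 Cells from colonies on an 18–22 h TSA plate, suspended in 0.31 mM phosphate buffer pH 7.2 at 10^5–10^6 CFU/mL. Dosed at 1×, 2× and 4× MIC at 35 °C. Aliquots taken at 10 min, 30 min, 1 h, 2 h and 5 h, diluted ten-fold serially, spread on MHA and counted after 48–72 h at 35 °C. Detection limit 100 CFU/mL. Bactericidal means a 3-log drop versus untreated control.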

Bacillus cereus = experiment: Antibacterial activity against clinical isolates of Bacillus cereus ATCC 11778 after 24 hrs by […]; assay type: functional; conditions: ATCC 11778, 24 h
[2] = Hemolytic activity against New Zealand white rabbit RBC after 1 hr by microplate reader analysis; assay type: ADME, cell-based, Oryctolagus cuniculus, Erythrocyte; conditions: rabbit red blood cells
Outline: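 Rabbit RBCs spun from serum at 3,000 rpm for 10 min and washed twice in PBS. Mixed with compound in DMF at 4% v/v RBCs, 1 h at 37 °C. After centrifugation, hemoglobin in the supernatant read at 576 nm. 2% Triton X-100 was the positive control and 1% DMF the negative control.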

[3] = Cytotoxicity in human corneal fibroblasts at MIC incubated for 4 hrs by LDH release assay relative to control; conditions: corneal fibroblast
Staphylococcus aureus [4] = experiment: Bactericidal activity against clinical isolates of Staphylococcus aureus DM4001 assessed as log reduction in viability at 2 times MIC measured over 300 mins by time kill kinetic study; assay type: functional
Outline: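 Colonies from 18–22 h TSA plates suspended in 0.31 mM phosphate buffer pH 7.2 at 10^5–10^6 CFU/mL. Treated at 1×, 2× and 4× MIC at 35 °C, sampled at 10 min, 30 min, 1 h, 2 h and 5 h. Ten-fold dilutions spread on MHA, 35 °C for 48–72 h, colonies counted. Detection limit 100 CFU/mL; bactericidal means 3-log drop versus untreated.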

Staphylococcus aureus [5] = experiment: Antibacterial activity against clinical isolates of methicillin-resistant Staphylococcus aureus DM9808R after 24 hrs by […]; assay type: functional
Staphylococcus aureus [6] = experiment: Bactericidal activity against clinical isolates of Staphylococcus aureus DM4001 at 4 times MIC measured over 30 mins by time kill kinetic study; assay type: functional; outline: as §1
[7] = Cytotoxicity in human corneal fibroblasts assessed as cell viability at 0.5 times MIC incubated for 4 hrs by luminescent cell viability assay relative to control; parameters: species or system Corneal fibroblast; conditions: read-out: Activity
Outline: (§2)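 Cells plated at 10,000 per well and exposed 4 h in 100 µL. Plate equilibrated to 22 °C for 30 min, then read with CellTiter-Glo luminescence. 1% Triton X-100 set minimal viability and 0.5% DMF served as negative control. Viability computed relative to these controls.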

Staphylococcus aureus [8] = experiment: Induction of membrane permeabilization in clinical isolates of Staphylococcus aureus DM4001 assessed as ATP leakage at MIC incubated for 10 mins by firefly luciferase based luminometry analysis; assay type: functional
Outline: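 Exponential-phase cells washed twice in 20 mM PBS pH 7 and set to OD620 0.3. Exposed 10 min at 37 °C, then spun at 4000 rpm for 5 min. Supernatant mixed with luciferase reagent (1 mM DTT, 0.5 mM D-luciferin, 1.25 µg/mL firefly luciferase). Luminescence read over 30 cycles.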

[9] = Cytotoxicity in human corneal fibroblasts assessed as cell viability at 2 times MIC incubated for 4 hrs by luminescent cell viability assay relative to control; parameters: species or system Corneal fibroblast; conditions: read-out: Activity; outline: as §2
[10] = Cytotoxicity in human corneal fibroblasts at 0.5 times MIC incubated for 4 hrs by LDH release assay relative to control; conditions: corneal fibroblast
Staphylococcus aureus [11] = experiment: Antibacterial activity against clinical isolates of methicillin-resistant Staphylococcus aureus DM21455 after 24 hrs by […]; assay type: functional; conditions: DM21455, 24 h
Staphylococcus aureus [12] = experiment: Induction of membrane permeabilization in clinical isolates of Staphylococcus aureus DM4001 at MIC by SYTOX green uptake assay; assay type: functional
Outline: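 Exponential-phase cells washed twice in 20 mM PBS pH 7 and adjusted to OD620 0.09. Given 3 µM SYTOX Green and kept in the dark until fluorescence was stable, then compound added. Fluorescence followed in a stirred cuvette at ex 504/em 523 nm. Melittin 10 µg/mL was the positive control. Run at least twice; one run reported.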

[13] = Cytotoxicity in human corneal fibroblasts at 2 times MIC incubated for 4 hrs by LDH release assay relative to control; conditions: corneal fibroblast
[14] = Cytotoxicity in human corneal fibroblasts assessed as cell viability at 4 times MIC incubated for 4 hrs by luminescent cell viability assay relative to control; parameters: species or system Corneal fibroblast; conditions: read-out: Activity; outline: as §2
[15] = Selectivity index, ratio of HC50 for hemolytic activity against New Zealand white rabbit RBC to MIC for clinical isolates of Staphylococcus aureus DM4001
[16] = Cytotoxicity in human corneal fibroblasts at 4 times MIC incubated for 4 hrs by LDH release assay relative to control; conditions: corneal fibroblast
Staphylococcus aureus [17] = experiment: Antibacterial activity against clinical isolates of Staphylococcus aureus DM4001R after 24 hrs by […]; assay type: functional
Staphylococcus aureus [18] = experiment: Bactericidal activity against clinical isolates of Staphylococcus aureus DM4001 at 2 times MIC measured over 300 mins by time kill kinetic study; assay type: functional; outline: as §1
[19] = Cytotoxicity in human corneal fibroblasts assessed as cell viability at MIC incubated for 4 hrs by luminescent cell viability assay relative to control; parameters: species or system Corneal fibroblast; conditions: read-out: Activity; outline: as §2
[20] = Membrane permeabilization activity assessed as release of calcein from DOPE/DOPG liposomes at lipid:compound ratio of 8 incubated for 30 mins by fluorescence assay; assay type: ADME; conditions: 0.5 h
Outline: (§3)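 Freeze-thawed, extruded, then gel-filtered. Final lipid 50 µM with compound added from DMF (<0.2%). Fluorescence at ex 490/em 520 nm over 30 min; 0.1% Triton X-100 defined 100% lysis.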

[21] = Membrane permeabilization activity assessed as release of calcein from DOPE/DOPG liposomes at lipid:compound ratio of 16 incubated for 30 mins by fluorescence assay; assay type: ADME; conditions: 0.5 h; outline: as §3

SMILES: COc1c(OCCCCN)cc2oc3cc(OCCCCN)c(CC=C(C)C)c(O)c3c(=O)c2c1CC=C(C)C
- LCK (Staphylococcus aureus [1]): 3
- MIC (Bacillus cereus): 3.12 µg/mL (≈ 5.65 µM)
- HC50 at 1 h [2]: 80.2 µg/mL
- Activity [3]: -1%
- LCK (Staphylococcus aureus [4]): 3
- MIC (Staphylococcus aureus [5]): 3.12 µg/mL (≈ 5.65 µM)
- Activity (Staphylococcus aureus [6]): 99.9%
- viability at 4 h, 0.5 times MIC [7]: 98.5%
- Activity (Staphylococcus aureus [8]): 210 nM
- viability at 4 h, 2 times MIC [9]: 90.7%
- Activity [10]: -0.7%
- MIC (Staphylococcus aureus [11]): 1.56 µg/mL (≈ 2.82 µM)
- Activity (Staphylococcus aureus [12]): 1497 cps
- Activity [13]: -0.5%
- viability at 4 h, 4 times MIC [14]: 90.3%
- Selectivity ratio [15]: 51.4
- Activity [16]: 0.9%
- MIC (Staphylococcus aureus [17]): 1.56 µg/mL (≈ 2.82 µM)
- Activity (Staphylococcus aureus [18]): 99.9%
- viability at 4 h, 1 times MIC [19]: 91.7%

SMILES: CCN(CC)CCCCOc1cc2oc3cc(OCCCCN(CC)CC)c(OC)c(CCC(C)C)c3c(=O)c2c(O)c1CCC(C)C
- MIC (Bacillus cereus): 25 µg/mL (≈ 37.4 µM)
- HC50 at 1 h [2]: 48.6 µg/mL
- MIC (Staphylococcus aureus [5]): 12.5 µg/mL (≈ 18.7 µM)
- Activity [20]: 58.6%
- Activity [21]: 20.1%
- MIC (Staphylococcus aureus [11]): 25 µg/mL (≈ 37.4 µM)
- Selectivity ratio [15]: 15.6
- MIC (Staphylococcus aureus [17]): 3.12 µg/mL (≈ 4.67 µM)

Reference: ChEMBL document CHEMBL3751813, “Nonpeptidic Amphiphilic Xanthone Derivatives: Structure-Activity Relationship and Membrane-Targeting Properties” (J Med Chem, 2016)
